The text below walks through data of PubChem BioAssay AID493096 (Broad Institute, 2011).

The subject of assay [1] is Vibrio harveyi BB721 quorum sensing luminescence, 9 h. Put plainly: Vibrio harveyi quorum sensing luminescence inhibitors, dose response, counter-screen for LuxS inhibitor project, strain BB721, dry powder, set 2 (AID 493096). The method, boiled down:
(§1)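 Material: Vibrio harveyi BB721, strain with quorum sensing constitutively on. Buffer or medium: AB medium. Schedule: compound exposure of 9 h at 30 °C.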
(The purpose of a counterscreen is to sort out artefacts and off-target activity.)

Experiment in assay [2]: as above
As to conditions: Vibrio harveyi BB721 quorum sensing luminescence, 9 h; at 16 µM (top of the series). In outline: as §1

Values joined by “and” are separate entries in the source; they are usually repeats but may differ in a detail not shown here. Identical values can stand only once. Active and inactive are the calls of the source.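 Rule for the calls: active = signal drops and an active concentration is fitted at or below ten times the top valid dose of that sample; inconclusive = flat fit between -70 and -30%, or poor fit quality; inactive = the rest.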

Consider `CCc1ccc(S(=O)(=O)Nc2ccc(Br)cn2)cc1`, for which, in assay [1], the AC50 (in general, the concentration at which the activity in the assay is half-maximal) was 14.8 µM.

For `CCc1ccc(C(=O)Nc2ccc(Br)cn2)cc1`, the activity change, negative = inhibition in assay [2] was -2.33% (inactive).

Turning to `O=C1C=C/C(=C/Br)O1`, in assay [1], the AC50 was 6.86 µM.

For `Cc1cccc(NS(=O)(=O)c2ccc(Oc3ccccc3)cc2)n1`, the AC50 in assay [1] was 11.1 µM and 15.4 µM.

On to `Cc1cccc(NC(=O)c2ccc(Oc3ccccc3)cc2)n1`, for which, in assay [1], the half-maximal activity concentration (AC50) was 14.9 µM.

As for `COc1cc(NC(=O)CN2C(=O)NC(c3ccccc3)(c3ccccc3)C2=O)cc(OC)c1`, in assay [1], the AC50 was 0.769 µM and 1.14 µM.
